Calls of active or inactive are those of the source. No cut-off for these calls is given here.
Assays:
[1] = target: T1, Hypoxia inducible factors; HIF-1-alpha, HIF-2-alpha (Homo sapiens, UniProt Q16665+Q99814); assay: Inhibition of HIF1 transcriptional activity in human LN229 cells expressing VEGF-HRE-V6R and coexpressing luciferase, lac Z gene incubated for 1 hr in normoxia condition followed by 24 hrs in hypoxia condition by reporter gene assay; assay type: cell-based
Summary of the method: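 LN229 glioblastoma cells stably carrying a 6×VEGF-HRE bidirectional luciferase/lacZ reporter, 3 × 10^4 per well, grown 24 h normoxic in DMEM/10% FBS. Compound (serial dilutions in medium, 1% DMSO) added, 1 h normoxia, then 24 h at 1% O2, 37 °C. Lysate luciferase read by luminometer, as percent of untreated hypoxic cells. Triplicates, two independent experiments.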

[2] = Downregulation of HIF1alpha protein level in human LN229 cells expressing VEGF-HRE-V6R at 10 uM incubated for 1 hr in normoxia condition followed by 24 hrs in hypoxia condition by Western blot analysis relative to control; assay type: functional, cell-based; settings: LN-229
Summary of the method: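 LN229-V6R cells (2 × 10^5 per 35 mm dish) grown 24 h under normoxia. Compounds given at 10 μM in medium with 1% DMSO, 1 h normoxia, then 24 h hypoxia (1% O2) at 37 °C. SDS lysis, 12.5% gel, nitrocellulose, anti-HIF-1α and β-actin blots, ECL. Densitometry as percent of untreated hypoxic control, normalized to β-actin.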

[3] = target: T1, Hypoxia inducible factors; HIF-1-alpha, HIF-2-alpha; assay: Inhibition of HIF1 transcriptional activity in human LN229 cells expressing VEGF-HRE-V6R and coexpressing lac Z gene at 10 uM incubated for 1 hr in normoxia condition followed by 24 hrs in hypoxia condition by luciferase reporter gene assay relative to control; values are per cent of control
[4] = Aqueous solubility of the compound at pH 7.4; assay type: physicochemical

| Compound | IC50 [1] [µM] | inhibition [1] | residual activity [3] [%] | Activity [2] | solubility [4] [µg/mL] |
| --- | --- | --- | --- | --- | --- |
| CC(C)N(Cc1ccc2c(c1)C=CC(C)(C)O2)S(=O)(=O)c1ccc(F)cc1 | 3.8 | Dose-dependent effect |  | inactive |  |
| COc1ccc(S(=O)(=O)N(Cc2ccc3c(c2)C=CC(C)(C)O3)C(C)C)cc1OC | 1.5 | Dose-dependent effect | < 5 | 30% |  |
| CC(C)N(Cc1ccc2c(c1)C=CC(C)(C)O2)S(=O)(=O)c1ccccc1 | 2.2 | Dose-dependent effect |  |  |  |
| CC1(C)C=Cc2cc(CN(c3ccc(F)cc3)S(=O)(=O)c3ccc([N+](=O)[O-])cc3)ccc2O1 | 4.8 | Dose-dependent effect |  |  |  |
| COc1ccc(S(=O)(=O)N(Cc2ccc3c(c2)C=CC(C)(C)O3)c2ccccc2)cc1OC | 1.6 | Dose-dependent effect | < 5 | inactive | < 15 |
| CC(C)N(Cc1ccc2c(c1)C=CC(C)(C)O2)S(=O)(=O)c1ccc([N+](=O)[O-])cc1 | 3 | Dose-dependent effect |  |  |  |
| COc1ccc(S(=O)(=O)N(Cc2ccc3c(c2)C=CC(C)(C)O3)c2ccc(F)cc2)cc1OC | 3.2 | Dose-dependent effect | < 5 | inactive |  |
| CC1(C)C=Cc2cc(CN(c3ccc(F)cc3)S(=O)(=O)c3ccc(F)cc3)ccc2O1 | 6.6 | Dose-dependent effect |  |  |  |

More lines, main results first:

| IC50 [1] [µM] | inhibition [1] | residual activity [3] [%] | Compound | Activity [2] | solubility [4] [µg/mL] |
| --- | --- | --- | --- | --- | --- |
| 7.2 | Dose-dependent effect |  | CC1(C)C=Cc2cc(CN(c3ccc(F)cc3)S(=O)(=O)c3ccccc3)ccc2O1 |  |  |
| 4.8 | Dose-dependent effect |  | CC1(C)C=Cc2cc(CN(c3ccccc3)S(=O)(=O)c3ccc(F)cc3)ccc2O1 |  |  |
| 8 | Dose-dependent effect |  | CC1(C)C=Cc2cc(CN(c3ccc(F)cc3)S(=O)(=O)c3cc(Cl)ccc3Cl)ccc2O1 |  |  |
| 16.8 | Dose-dependent effect |  | CC(C)N(Cc1ccc2c(c1)C=CC(C)(C)O2)S(=O)(=O)c1cc(Cl)ccc1Cl |  |  |
| 3.3 | Dose-dependent effect |  | CC1(C)C=Cc2cc(CN(c3ccccc3)S(=O)(=O)c3cc(Cl)ccc3Cl)ccc2O1 |  |  |
| 2.7 | Dose-dependent effect |  | CC1(C)C=Cc2cc(CN(c3ccccc3)S(=O)(=O)c3ccccc3)ccc2O1 |  |  |
| 4.2 | Dose-dependent effect |  | CC1(C)C=Cc2cc(CN(c3ccccc3)S(=O)(=O)c3ccc([N+](=O)[O-])cc3)ccc2O1 |  |  |

— ChEMBL document CHEMBL2057132, “Structure-activity relationship of 2,2-dimethyl-2H-chromene based arylsulfonamide analogs of 3,4-dimethoxy-N-[(2,2-dimethyl-2H-chromen-6-yl)methyl]-N-phenylbenzenesulfonamide, a novel small molecule hypoxia inducible factor-1 (HIF-1) pathway inhibitor and anti-cancer agent” (Bioorg Med Chem, 2012)
